Nine molecules from ChEMBL document CHEMBL1125449, “Substitution on the Phe3 aromatic ring in cyclic delta opioid receptor-selective dermorphin/deltorphin tetrapeptide analogues: electronic and lipophilic requirements for receptor affinity” (J Med Chem, 1992) can be followed below.

Positions of bridges follow the written chain, without caps; N, C: chain ends. Non-standard residues stand in square brackets, D forms with d. Residues, ends and D or L forms follow the SMILES beside them. Phe(4-NO2) = N[C@@H](Cc1ccc([N+](=O)[O-])cc1)C(=O)O; Phe(4-tBu) = CC(C)(C)c1ccc(C[C@H](N)C(=O)O)cc1; Phe(4-Cl) = N[C@@H](Cc1ccc(Cl)cc1)C(=O)O; Phe(3-F) = N[C@@H](Cc1cccc(F)c1)C(=O)O; Phe(4-F) = N[C@@H](Cc1ccc(F)cc1)C(=O)O; Phe(4-Me) = Cc1ccc(C[C@H](N)C(=O)O)cc1; Phe(2-F) = N[C@@H](Cc1ccccc1F)C(=O)O; mTyr = N[C@@H](Cc1cccc(O)c1)C(=O)O; Pen = CC(C)(S)[C@H](N)C(=O)O Where only a bound is given, the exact number is not on record here.

For test [1], the target named is T1, Mu-type opioid receptor (Cavia porcellus, UniProt P97266). Description: Compound was tested for the inhibition of [3H]- [D-Ala2, N-MePhe4, Gly5-ol]-enkephalin (DAMGO) binding to Opioid receptor mu 1 in guinea pig brain homogenates. In kind it is tissue-based.
T1 sequence (P97266 whole entry): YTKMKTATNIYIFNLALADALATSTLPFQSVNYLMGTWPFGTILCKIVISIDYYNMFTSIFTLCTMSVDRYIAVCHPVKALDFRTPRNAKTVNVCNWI
Test [2] deals with T2, Kappa-type opioid receptor (Cavia porcellus, UniProt P41144). The experiment in a line: Compound was tested for the inhibition of [3H]- (U69,593) binding to Opioid receptor kappa 1 in guinea pig brain homogenates. In kind it is tissue-based.
T2 sequence (P41144 whole entry): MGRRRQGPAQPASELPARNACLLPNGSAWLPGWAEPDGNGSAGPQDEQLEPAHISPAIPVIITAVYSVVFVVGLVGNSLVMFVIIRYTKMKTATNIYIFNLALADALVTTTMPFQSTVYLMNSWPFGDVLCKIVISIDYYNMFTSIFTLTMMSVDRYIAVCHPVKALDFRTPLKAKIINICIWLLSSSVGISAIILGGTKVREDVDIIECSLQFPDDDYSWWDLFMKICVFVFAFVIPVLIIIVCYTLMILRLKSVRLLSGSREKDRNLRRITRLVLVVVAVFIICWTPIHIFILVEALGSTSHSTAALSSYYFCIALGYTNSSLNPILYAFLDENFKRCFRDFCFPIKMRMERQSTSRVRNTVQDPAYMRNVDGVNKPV
For test [3], the target named is Opioid receptors; mu & delta (Homo sapiens) (UniProt P41143+P35372). Description: Ratio of binding affinity towards mu receptor to delta receptor. In kind it is protein assay.
Chain of Opioid receptors; mu & delta (Homo sapiens) (P35372 whole entry, looked up): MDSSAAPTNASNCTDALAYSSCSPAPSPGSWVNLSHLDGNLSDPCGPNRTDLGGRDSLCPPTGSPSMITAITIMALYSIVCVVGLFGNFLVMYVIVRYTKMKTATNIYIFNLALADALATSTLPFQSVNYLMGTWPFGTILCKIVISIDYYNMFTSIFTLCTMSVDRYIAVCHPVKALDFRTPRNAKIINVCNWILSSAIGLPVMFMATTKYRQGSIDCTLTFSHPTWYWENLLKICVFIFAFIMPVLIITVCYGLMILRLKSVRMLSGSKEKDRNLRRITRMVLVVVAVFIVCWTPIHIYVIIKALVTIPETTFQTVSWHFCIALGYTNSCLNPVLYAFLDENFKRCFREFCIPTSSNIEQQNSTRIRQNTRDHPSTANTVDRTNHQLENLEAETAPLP
Chain of Opioid receptors; mu & delta (Homo sapiens) (P41143 whole entry, looked up): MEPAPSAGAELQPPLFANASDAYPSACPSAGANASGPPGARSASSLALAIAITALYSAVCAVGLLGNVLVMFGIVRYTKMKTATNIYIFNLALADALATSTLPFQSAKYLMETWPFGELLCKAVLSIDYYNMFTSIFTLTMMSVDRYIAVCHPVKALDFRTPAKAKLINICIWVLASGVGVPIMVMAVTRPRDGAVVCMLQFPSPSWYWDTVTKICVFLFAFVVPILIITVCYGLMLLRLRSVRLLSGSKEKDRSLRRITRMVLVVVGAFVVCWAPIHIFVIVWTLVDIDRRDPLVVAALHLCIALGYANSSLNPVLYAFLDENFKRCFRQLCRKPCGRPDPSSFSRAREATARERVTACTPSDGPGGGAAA
Test [4] deals with T2, Kappa-type opioid receptor. Description: Compound was tested for the inhibition of [3H]- (U69,593) binding to opioid receptor kappa in guinea pig brain homogenates. It counts as tissue-based. Put shortly:
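Guinea pig brain membranes (washed, preincubated 37 °C 30 min to remove endogenous opioids) in 50 mM Tris pH 7.4. Test compound preincubated with membranes 15 min at 25 °C, then 0.9 nM [3H]U69,593 added and incubated 90 min at 25 °C. Nonspecific binding defined with 10 μM U69,593. Filtration, scintillation counting. 12 concentrations, triplicate. IC50 by regression; Ki from saturation-derived KD.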

Test [5] has as its target T1, Mu-type opioid receptor. Description: Compound was tested for the inhibition of [3H]- [D-Ala2, N-MePhe4, Gly5-ol]-enkephalin (DAMGO) binding to opioid receptor mu in guinea pig brain homogenates. In kind it is tissue-based. The method in brief:
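Guinea pig brain membranes (washed, preincubated 37 °C 30 min to remove endogenous opioids) in 50 mM Tris pH 7.4. Test compound preincubated with membranes 15 min at 25 °C, then 0.6 nM [3H]DAMGO added and incubated 75 min at 25 °C. Nonspecific binding defined with 5 μM DAMGO. Filtration, scintillation counting. 12 concentrations, triplicate. IC50 by regression; Ki from saturation-derived KD.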

In test [6] the target is Mu-type opioid receptor (Cavia porcellus) (UniProt P97266). Description: Ratio of binding affinity towards opioid receptor mu to opioid receptor delta.
Chain of Mu-type opioid receptor (Cavia porcellus) (P97266 whole entry): as the sequence (P97266 whole entry) above

For the molecule `CC1(C)SSC[C@H](NC(=O)[C@@H](N)Cc2ccc(O)cc2)C(=O)N[C@@H](Cc2ccc(F)cc2)C(=O)N[C@@H]1C(=O)O` (H-YC[Phe(4-F)][Pen]-OH; disulfide 2-4), the inhibition constant Ki (usually a measure of affinity in units of concentration, obtained from inhibition or displacement) in test [1] is 0.161 µM; in test [2] it was greater than 10 µM. Moreover, in test [3], the Ratio stood at 146.

Regarding `CC1(C)SSC[C@H](NC(=O)[C@@H](N)Cc2ccc(O)cc2)C(=O)N[C@@H](Cc2ccc(O)cc2)C(=O)N[C@@H]1C(=O)O` (H-YCY[Pen]-OH; disulfide 2-4), the Ki in test [1] was 3.45 µM; in test [2], greater than 10 µM. Moreover, the Ratio in test [3] was 135.

`CC1(C)SSC[C@H](NC(=O)[C@@H](N)Cc2ccc(O)cc2)C(=O)N[C@@H](Cc2ccc([N+](=O)[O-])cc2)C(=O)N[C@@H]1C(=O)O` (H-YC[Phe(4-NO2)][Pen]-OH; disulfide 2-4): the values for the Ki in test [1] and in test [2] were 0.137 µM and greater than 10 µM, respectively. The Ratio in test [3] stood at 82.5.

As for `CC1(C)SSC[C@H](NC(=O)[C@@H](N)Cc2ccc(O)cc2)C(=O)N[C@@H](Cc2ccccc2F)C(=O)N[C@@H]1C(=O)O` (H-YC[Phe(2-F)][Pen]-OH; disulfide 2-4), the Ki in test [4] was greater than 10 µM; in test [5], 0.0919 µM. Moreover, the Ratio in test [6] was found to be 28.1.

Turning to `CC1(C)SSC[C@H](NC(=O)[C@@H](N)Cc2ccc(O)cc2)C(=O)N[C@@H](Cc2cccc(O)c2)C(=O)N[C@@H]1C(=O)O` (H-YC[mTyr][Pen]-OH; disulfide 2-4), the Ki is 3.4 µM in test [1], greater than 10 µM in test [4], greater than 10 µM in test [2] and 0.712 µM in test [5]. Besides, the results for the Ratio in test [6] and in test [3] were 76.6 and 22.3, respectively.

For the molecule `CC1(C)SSC[C@H](NC(=O)[C@@H](N)Cc2ccc(O)cc2)C(=O)N[C@@H](Cc2cccc(F)c2)C(=O)N[C@@H]1C(=O)O` (H-YC[Phe(3-F)][Pen]-OH; disulfide 2-4), the Ki in test [4] was greater than 10 µM; in test [5], 0.0555 µM. For the same molecule, the Ratio in test [6] is 19.2.

With `CC(C)(C)c1ccc(C[C@@H]2NC(=O)[C@@H](NC(=O)[C@@H](N)Cc3ccc(O)cc3)CSSC(C)(C)[C@@H](C(=O)O)NC2=O)cc1` (H-YC[Phe(4-tBu)][Pen]-OH; disulfide 2-4), the Ki in test [1] was 10 µM; in test [4] it was greater than 10 µM; in test [2], greater than 10 µM; in test [5], 10 µM. The Ratio in test [6] came to 270; in test [3] it was 15.

Turning to `CC1(C)SSC[C@H](NC(=O)[C@@H](N)Cc2ccc(O)cc2)C(=O)N[C@@H](Cc2ccc(Cl)cc2)C(=O)N[C@@H]1C(=O)O` (H-YC[Phe(4-Cl)][Pen]-OH; disulfide 2-4), the Ki amounted to 10 µM in test [4] and 0.327 µM in test [5]. In addition, the Ratio in test [6] worked out at 334.

In the case of `Cc1ccc(C[C@@H]2NC(=O)[C@@H](NC(=O)[C@@H](N)Cc3ccc(O)cc3)CSSC(C)(C)[C@@H](C(=O)O)NC2=O)cc1` (H-YC[Phe(4-Me)][Pen]-OH; disulfide 2-4), the Ki is greater than 10 µM in test [4] and 1.75 µM in test [5]. In addition, in test [6], the Ratio is 325.
